Only some compounds are listed: those with a hit (about 2.3% of all), similar ones and a draw of the others.
TRPC4 block – blocks the mouse TRPC4 cation channel | Q9QUQ5 | HEK293 TRPC4beta/mu-opioid, DAMGO-evoked Fluo4 calcium flux; hits give low values | B-score at 10 µM | 0.39% of 300,000 active;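 active = B-score over 3 SD under the library average, no early fluorescence shift, positive overall ratio signal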
Target sequence (Q9QUQ5 whole entry, looked up): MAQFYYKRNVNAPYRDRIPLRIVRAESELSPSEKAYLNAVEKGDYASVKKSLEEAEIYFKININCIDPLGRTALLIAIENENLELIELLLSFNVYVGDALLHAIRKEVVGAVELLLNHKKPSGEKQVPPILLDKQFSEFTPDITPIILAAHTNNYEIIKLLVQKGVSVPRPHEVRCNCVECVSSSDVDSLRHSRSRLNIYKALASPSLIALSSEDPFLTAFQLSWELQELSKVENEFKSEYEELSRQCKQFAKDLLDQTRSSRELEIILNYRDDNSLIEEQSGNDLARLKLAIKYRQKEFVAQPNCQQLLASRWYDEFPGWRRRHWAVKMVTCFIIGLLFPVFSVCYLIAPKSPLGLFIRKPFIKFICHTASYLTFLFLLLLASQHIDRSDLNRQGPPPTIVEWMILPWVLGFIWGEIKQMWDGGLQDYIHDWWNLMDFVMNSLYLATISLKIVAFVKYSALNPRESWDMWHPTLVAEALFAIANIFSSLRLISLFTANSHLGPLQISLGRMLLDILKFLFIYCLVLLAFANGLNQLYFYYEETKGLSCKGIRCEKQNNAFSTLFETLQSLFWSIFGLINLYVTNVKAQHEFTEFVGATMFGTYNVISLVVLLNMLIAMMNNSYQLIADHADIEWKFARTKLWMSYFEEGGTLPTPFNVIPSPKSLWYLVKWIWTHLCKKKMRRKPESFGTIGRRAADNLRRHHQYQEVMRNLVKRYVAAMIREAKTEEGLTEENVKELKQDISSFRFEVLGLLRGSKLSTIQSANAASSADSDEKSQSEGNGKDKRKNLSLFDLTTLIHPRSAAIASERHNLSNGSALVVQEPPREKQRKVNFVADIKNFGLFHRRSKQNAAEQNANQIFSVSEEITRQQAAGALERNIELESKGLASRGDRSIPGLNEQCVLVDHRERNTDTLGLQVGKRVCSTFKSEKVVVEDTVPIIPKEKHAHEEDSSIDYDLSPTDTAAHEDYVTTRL
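Assay system: TRPC4beta/mu-opioid receptor HEK293 cell line; compound dosing: single concentration per test compound; detection: Fluo4 Ca2+ flux fluorescence; evaluation: per-well B score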
TRPC4 potent – TRPC4 (mouse) allosteric potentiation; HEK293 TRPC4beta/mu-opioid, DAMGO EC20, Fluo-4 Ca2+ flux; hits give high values; B-score at 10 µM; 0.42% of 310,000 active; Q9QUQ5;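 active = B-score of calcium response area above 5 SD of library B-scores, with initial fluorescence ratio within 5 SD of library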;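 also: B-score of integrated fluorescence ratio over time as area under calcium response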
TRPC6 act – activates the mouse TRPC6 cation channel | Q61143 | HEK293-TRPC6 membrane potential dye fluorescence; hits give high values | AID 2550 | B-score at 10 µM | 0.13% of 310,000 active;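 active = B-score of the integrated fluorescence ratio above library mean plus 3 SD, and starting fluorescence ratio within library mean plus 5 SD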;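 also: higher score means more depolarization so channel activation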
TRPC6 inhibitor – inhibitors of mouse TRPC6 channel; B-score at 10 µM; AID 2553; 1.1% of 310,000 active; Q61143; HEK293-TRPC6, membrane potential dye, ACh-evoked depolarization; hits give low values;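 active = B-score under library mean minus 3 SD, initial fluorescence not abnormally high, positive integrated signal ratio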;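 also: B-score derived from integrated fluorescence ratio over the kinetic read; more negative B-score means stronger inhibition of depolarization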
TRPC4 act – opens the mouse TRPC4 cation channel; 0.49% of 310,000 active; HEK293 TRPC4beta/mu-opioid, Fluo4 calcium fluorescence; hits give high values; B-score at 10 µM;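 active = B-score above 5 SD of library B-scores, and initial fluorescence ratio not above library mean plus 5 SD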;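 also: positive B-score marks a calcium rise read as TRPC4 activation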
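Material: HEK293 stable line with TRPC4beta plus mu-opioid receptor; technique: Fluo4 calcium-sensitive dye fluorescence, kinetic, 1 Hz baseline; timing: Fluo4 dye loading 45 min at room temperature, 110 s recording; controls: assay buffer as low control, maximal DAMGO as high control; read-out: integrated baseline-normalised fluorescence ratio, converted to per-well B score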
TRPC4 sel inh 2 – second check of whether TRPC6 inhibitors also affect mouse TRPC4; shares compounds with TRPC6 inhibitor; HEK293 TRPC4/MOR, membrane potential dye fluorescence; channel activated by saturating DAMGO dose; inhibition, % at 10 µM; 42% of 920 active;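 active = compounds whose fluorescence signal differed from control wells by over 3 SD, either direction, in both duplicate plates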
TRPC4 spec – selectivity of TRPC6 inhibitors: effect on mouse TRPC4; activity change, negative = inhibition, % at 10 µM; AID 2777; 61% of 920 active; shares compounds with TRPC6 inhibitor; HEK293 TRPC4/mu-opioid, membrane potential fluorescence;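 active = rise or fall in signal beyond 3 SD of buffer-only wells in both replicate plates, either sign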;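 also: integrated kinetic ratio of fluorescence range over baseline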
HEK293 MPD ctr 2-1 – second counter-screen for TRPC6 inhibitors: parental HEK293 cells | signal change vs control, % at 10 µM | 31% of 920 active | AID 2779 | shares compounds with TRPC6 inhibitor | parental HEK293 membrane potential dye fluorescence; maximal acetylcholine challenge after compound addition;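 active = membrane potential signal moving either way by over 3 SD of the maximum-effect control, in both duplicate plates, meaning non-specific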
HEK293 MPD ctr-1 – checks TRPC6 inhibitor effects in parental HEK293 cells; 60% of 920 active; membrane potential signal change, % at 10 µM; parental HEK293 membrane potential dye fluorescence; AID 2780; shares compounds with TRPC6 inhibitor;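 active = membrane potential signal shifting up or down by more than 3 SD of buffer-only wells, on both duplicate plates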
HEK293 MPD ctr-2 – counter-screen for TRPC6 modulators: effect in parental HEK293 cells | shares compounds with TRPC6 inhibitor | membrane potential dye fluorescence | membrane potential signal change, % at 10 µM | 51% of 2,400 active | AID 488924;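 active = membrane potential signal moves up or down beyond 5 SD from buffer-only wells, on both duplicate plates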
HEK293 MPD ctr 2-2 – second check of TRPC6 modulator effects in parental HEK293 cells; shares compounds with TRPC6 inhibitor; membrane potential dye fluorescence; after compound, maximal acetylcholine stimulation; inhibition, % at 10 µM; 14% of 2,400 active; AID 488926;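 active = membrane potential signal drops by more than 5 SD from the mean control signal, in both duplicate plates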;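 also: plate controls were acetylcholine ECmax control wells for no effect and buffer only wells for full effect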
TRPC4/MOR mod – mouse TRPC4 off-target activity of TRPC6 modulators. shares compounds with TRPC6 inhibitor. 69% of 2,400 active. AID 488927. percent change from control (negative = decrease, positive = increase), % at 10 µM. HEK293 TRPC4/mu-opioid, membrane potential fluorescence;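 active = membrane potential signal moved up or down beyond 5 SD of buffer control wells, in both duplicate plates, actives on both sides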;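 also: plate controls were assay buffer wells for no effect and DAMGO maximal-effect wells for full effect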
TRPC4 ctr inh 2 – second selectivity test of TRPC6 modulators against mouse TRPC4. AID 488928. shares compounds with TRPC6 inhibitor. HEK293 TRPC4/mu-opioid, membrane potential dye fluorescence; stimulated with maximal-effect DAMGO. 55% of 2,400 active. inhibition, % at 10 µM;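 active = drop in membrane potential signal beyond 5 SD of the control wells in both duplicate plates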;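 also: TRPC4 counter screen for TRPC6 hits run under conditions tuned for TRPC6 not TRPC4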
TRPC6 block conf – mouse TRPC6 inhibitor confirmation | shares compounds with TRPC6 inhibitor | HEK293-TRPC6, membrane potential dye, ACh-evoked depolarization | inhibition, % at 10 µM | 43% of 3,300 active | AID 488960;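 active = fluorescence ratio falls more than 5 SD below the full-stimulation control mean, in both duplicate runs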;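 also: integrated fluorescence ratio of peak minus minimum over baseline after agonist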
TRPC6 act conf – confirmation of mouse TRPC6 activators | activation, % at 10 µM | shares compounds with TRPC6 inhibitor | 11% of 2,800 active | AID 488961 | HEK293-TRPC6 membrane potential dye fluorescence, FDSS;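 active = ratio signal rise beyond 5 SD above unstimulated control wells' mean, seen in both duplicate runs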;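 also: plate controls were buffer EC0 wells for no effect and acetylcholine ECmax response for full effect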
Active calls of the source: *; i = inactive; nt = no result given; + = active, no number.

SMILES	TRPC4 block	TRPC4 potent	TRPC6 act	TRPC6 inhibitor	TRPC4 act	HEK293 MPD ctr-2	HEK293 MPD ctr 2-2	TRPC4/MOR mod	TRPC4 ctr inh 2	TRPC6 block conf	TRPC6 act conf	others
O=C(Nc1ccccn1)c1ccc(Cl)c(S(=O)(=O)N2CCCCCC2)c1	i	i	i	i	i	nt	nt	nt	nt	nt	nt
CCC1(c2ccccc2)NC(=O)N(CC(=O)Nc2ccc(Cl)c(S(=O)(=O)N3CCCCC3)c2)C1=O (stereo not drawn)	i	i	i	i	i	nt	nt	nt	nt	nt	nt
N=c1c(C(=O)NCc2ccco2)cc2c(=O)n3ccccc3nc2n1C1CCCC1	i	i	i	-5.3*	i	-72%*	i	-32%*	37%*	46%*	i
COc1ccc2cc(C(=O)N/N=C/c3sc4ccccc4c3O)ccc2c1	i	i	72*	i	i	138%*	108%*	261%*	i	nt	38%*
N=c1c2c3c(sc2ncn1CCN1CCOCC1)CCCCC3	i	i	i	i	i	nt	nt	nt	nt	nt	nt
Cc1ncc(CN2CCN(CCc3ccccc3)C(CCO)C2)s1 (stereo not drawn)	i	i	i	i	i	nt	nt	nt	nt	nt	nt
COC(=O)CSc1nnc(SCc2ccc(OC)cc2)s1	i	i	i	-5.5*	i	i	i	i	i	i	i
C/C(=N\Nc1nc2ccccc2[nH]1)c1ccc(N2CCOCC2)cc1	i	i	i	-5.8*	i	i	i	-14%*	i	i	i
C=CCN(CC=C)CC(=O)Nc1cccc(Oc2cnccn2)c1	i	i	i	i	i	nt	nt	nt	nt	nt	nt
Cc1ccc(C(=O)N/C(=C\c2cn(C)c3ccccc23)C(=O)OCCN(C)C)cc1	i	i	i	-7.5*	i	nt	nt	nt	nt	i	i	TRPC4 sel inh 2=57%*;TRPC4 spec=-15%*;HEK293 MPD ctr 2-1=i;HEK293 MPD ctr-1=-280%*
Cc1nn(Cc2ccccc2Cl)c(C)c1C(=O)NC1=NCCS1	i	i	i	i	i	nt	nt	nt	nt	nt	nt
NCCSc1c(-c2ccccc2)[nH]c2ccccc12	i	i	i	-5.3*	i	i	i	i	57%*	52%*	i
CCN(CC)CCNc1nc(-n2nc(C)cc2C)nc2sc3c(c12)CC(C)(C)OC3	i	i	i	-6.3*	i	i	i	i	40%*	i	i
c1ccc(Cn2c(-c3ccccc3)c[n+]3c2SCCC3)cc1	i	i	i	-9.9*	i	nt	nt	nt	nt	68%*	i	TRPC4 sel inh 2=i;TRPC4 spec=i;HEK293 MPD ctr 2-1=40%*;HEK293 MPD ctr-1=i
Cc1cccn2c(=O)c3cc(C(=O)NCCN4CCOCC4)c(=N)n(CCN4CCOCC4)c3nc12	i	i	i	-7*	i	nt	nt	nt	nt	66%*	i	TRPC4 sel inh 2=72%*;TRPC4 spec=0.8%*;HEK293 MPD ctr 2-1=-124%*;HEK293 MPD ctr-1=i
CC(C)(C)c1ccc(S(=O)(=O)N2CCC(CO)(CC3CCCCO3)CC2)cc1 (stereo not drawn)	i	i	i	-5.8*	i	i	i	17%*	i	i	nt
Cc1ccc2c(c1)N(C(=O)CCC(=O)NCC(C)c1ccccc1)CC(C)O2 (stereo not drawn)	i	i	i	i	i	nt	nt	nt	nt	nt	nt
O=[N+]([O-])c1ccc(Cl)c(C[n+]2cccc3ccccc32)c1	i	i	i	i	i	nt	nt	nt	nt	nt	nt
CCCCCCCCCCOC(=O)C[N+](C)(C)C/C=C(/C)Cl	i	i	i	-5.3*	i	134%*	i	30%*	42%*	64%*	nt
Cc1ccc2cc(C=C(C#N)C#N)c(N3CCCCC3)nc2c1	i	i	i	-7.1*	i	nt	nt	nt	nt	i	i	TRPC4 sel inh 2=i;TRPC4 spec=i;HEK293 MPD ctr 2-1=i;HEK293 MPD ctr-1=i
Cc1nnc(SCCn2c(N3CCN(C)CC3)nc3c2c(=O)[nH]c(=O)n3C)s1	i	i	i	-10*	i	nt	nt	nt	nt	69%*	i	TRPC4 sel inh 2=74%*;TRPC4 spec=-36%*;HEK293 MPD ctr 2-1=i;HEK293 MPD ctr-1=-592%*
COc1ccc(OC)c2c(C)cc(N3CCCCCC3)nc12	-5*	i	i	-6.6*	i	nt	nt	nt	nt	i	i	TRPC4 sel inh 2=74%*;TRPC4 spec=-22%*;HEK293 MPD ctr 2-1=i;HEK293 MPD ctr-1=-419%*
COc1cc(CN2CCN(C(=O)c3cccc4ccccc34)CC2)cc(OC)c1OC	i	i	i	i	i	nt	nt	nt	nt	nt	nt
CN(CCC#N)C(=O)c1cc2c(Cl)nc3ccccc3c2s1	i	i	i	i	i	nt	nt	nt	nt	nt	nt
Cc1ccc(CN(C)C(=O)c2ccccc2Sc2ccccc2C#N)cc1	i	i	i	-5.1*	i	104%*	i	22%*	i	62%*	nt
Cc1cc(Nc2cccc(Cl)c2)c2ccccc2n1	i	i	i	i	i	nt	nt	nt	nt	nt	nt
CCCCNc1nc2sc3c(c2c(=O)n1-c1cccc(Cl)c1)CCN(C)C3	i	i	i	-6.1*	i	i	i	i	58%*	i	i
NCCSc1c(-c2ccc(Cl)cc2)[nH]c2ccccc12	i	i	i	-6.7*	129*	nt	nt	nt	nt	69%*	i	TRPC4 sel inh 2=23%*;TRPC4 spec=-12%*;HEK293 MPD ctr 2-1=i;HEK293 MPD ctr-1=-323%*
CSc1ccc(NC(=O)NCc2cccnc2)cc1	i	i	i	i	i	nt	nt	nt	nt	nt	nt
